Our source for the inhibition, viability and fold change (FC) values is ChEMBL document CHEMBL3596168, “Novel inhibitors of RANKL-induced osteoclastogenesis: Design, synthesis, and biological evaluation of 6-(2,4-difluorophenyl)-3-phenyl-2H-benzo[e][1,3]oxazine-2,4(3H)-diones” (Bioorg Med Chem, 2015).

SMILES strings stand for the structures. The source made the active and inactive calls. The calls are words filed in the database; no cut-off is given here.

Data set [1] has as its target T1, Tumor necrosis factor ligand superfamily member 11 (Mus musculus) (UniProt O35235).
T1 sequence (whole entry): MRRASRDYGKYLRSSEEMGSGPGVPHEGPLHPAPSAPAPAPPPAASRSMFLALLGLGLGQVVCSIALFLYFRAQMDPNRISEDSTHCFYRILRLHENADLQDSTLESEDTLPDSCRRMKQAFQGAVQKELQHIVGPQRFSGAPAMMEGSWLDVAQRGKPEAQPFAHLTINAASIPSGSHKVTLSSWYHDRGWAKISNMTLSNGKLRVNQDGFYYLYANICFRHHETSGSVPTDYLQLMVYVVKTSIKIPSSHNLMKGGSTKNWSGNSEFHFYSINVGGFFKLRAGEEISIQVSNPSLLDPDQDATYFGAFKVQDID
Nature of the data set: Inhibition of recombinant mouse RANKL-induced osteoclastogenesis of mouse RAW264.7 cells assessed as reduction of TRAP-positive multinucleated cells at 5 uM after 4 days by light microscopic analysis relative to control. It is filed as cell-based. The method, boiled down: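 RAW264.7 cells were cultured 4 days in α-MEM with 10% FBS, 2 mM L-glutamine and RANKL 100 ng/mL, with or without compound at 5 µM. Medium was changed on day 2. Cells were fixed in acetone/citrate/formaldehyde and stained for TRAP for 1 h at 37 °C. TRAP+ cells with three or more nuclei were counted by light microscopy. Inhibition = 100% − MNCs (%). At least three independent experiments.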

Data set [2] is described as follows: Cytotoxicity against mouse RAW264.7 cells assessed as cell viability at 5 uM after 24 hrs by MTT assay relative to control. Particulars: read-out: Activity. It is filed as cell-based. The method in brief:
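RAW264.7 cells, 1 × 10⁴ per well in DMEM with 10% FBS, were exposed to compounds for 24 h. MTT (500 µg/mL) was then added for 1 h at 37 °C, formazan was dissolved in DMSO, and absorbance was read at 540 nm. Viability at 5 µM is relative to untreated control. At least three independent experiments, mean ± SD.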

Data set [3] deals with T1, Tumor necrosis factor ligand superfamily member 11 (Mus musculus). Nature of the data set: Inhibition of recombinant mouse RANKL-induced TRAP activity in mouse RAW264.7 cells using 4-nitrophenyl phosphate as TRAP substrate preincubated for 4 days followed by substrate addition measured after 15 mins by ELISA reader analysis. It is filed as cell-based. The method in brief:
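RAW264.7 cells (2 × 10⁴ per well) were cultured 4 days in α-MEM with 10% FBS, 2 mM L-glutamine and murine RANKL 100 ng/mL, with or without compound. Cells were lysed in 0.1% Triton X-100/50 mM Tris-HCl pH 7.2 on ice. They were incubated with 2 mg/mL 4-nitrophenyl phosphate in 0.09 M citrate for 15 min at 37 °C, stopped with 0.1 N NaOH, and read at 405 nm. Protein was measured by BCA.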

Data set [4] has the same target. The experiment in a line: Inhibition of recombinant mouse RANKL-induced osteoclastogenesis of mouse RAW264.7 cells assessed as suppression of NFATc1 mRNA expression at 2.5 to 5 uM preincubated for 1 hr followed by RANKL addition measured after 24 hrs by RT-PCR analysis. Type of data set: cell-based. The method in brief:
(§1)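 RAW264.7 cells (1 × 10⁵ per dish) were serum-starved 24 h in α-MEM, pretreated with compound for 1 h, then given RANKL (100 ng/mL) for 24 h. Total RNA (2 µg) was reverse-transcribed with oligo(dT) and amplified with mouse-specific primers. Products were resolved on 1.5% agarose with EtBr and densities normalized to GAPDH, as % of control. At least two independent experiments.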

For data set [5] the target is unchanged. Nature of the data set: Inhibition of recombinant mouse RANKL-induced osteoclastogenesis of mouse RAW264.7 cells assessed as suppression of c-fos mRNA expression at 2.5 to 5 uM preincubated for 1 hr followed by RANKL addition measured after 24 hrs by RT-PCR analysis. Type of data set: cell-based. The method in brief: as §1
Data set [6] shares this target. Nature of the data set: Inhibition of recombinant mouse RANKL-induced osteoclastogenesis of mouse RAW264.7 cells assessed as suppression of TRAP mRNA expression at 2.5 to 5 uM preincubated for 1 hr followed by RANKL addition measured after 24 hrs by RT-PCR analysis. Type of data set: cell-based. The method, boiled down: as §1
Data set [7] has the same target. The experiment in a line: Inhibition of recombinant mouse RANKL-induced osteoclastogenesis of mouse RAW264.7 cells assessed as suppression of cathepsin K mRNA expression at 2.5 to 5 uM preincubated for 1 hr followed by RANKL addition measured after 24 hrs by RT-PCR analysis. Type of data set: cell-based. The method in brief:
as §1

Data set [8] shares this target. The experiment in a line: Inhibition of recombinant mouse RANKL-induced NF-kappaB expression in nucleus of mouse RAW264.7 cells at 5 uM preincubated for 1 hr followed by RANKL addition measured after 24 hrs by ELISA plate analysis. It is filed as cell-based. The method, boiled down: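 Cells were pretreated 1 h with compound in α-MEM/10% FBS, then stimulated with RANKL (100 ng/mL) for 24 h. NF-κB p65 DNA binding in nuclear extracts was measured on plates coated with the response element, using primary plus tagged secondary antibody. Absorbance was read at 450 nm.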

The target is the same in data set [9]. Nature of the data set: Inhibition of recombinant mouse RANKL-induced NF-kappaB expression in nuclear extracts of mouse RAW264.7 cells assessed as decrease in ratio of NF-kappaB to TBP level at 5 uM preincubated for 1 hr followed by RANKL addition measured after 24 hrs by Western blot analysis relative to control. The method in brief: (§2)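 RAW264.7 cells (1 × 10⁵ per dish) grew in DMEM/10% FBS for 24 h. They were pretreated with compound in α-MEM/10% FBS for 1 h, then given RANKL (100 ng/mL) for 24 h. Nuclear extracts (18 µg protein) were run on 12% SDS–PAGE and immunoblotted for NF-κB p65, NFATc1 and TBP (loading reference) with ECL detection. More than two cultures.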
On the technique in general: A western blot detects proteins with antibodies after separation by electrophoresis.

Data set [10] shares this target. The experiment in a line: Inhibition of recombinant mouse RANKL-induced NF-kappaB expression in nuclear extracts of mouse RAW264.7 cells assessed as decrease in ratio of NFATc1 to TBP level at 5 uM preincubated for 1 hr followed by RANKL addition measured after 24 hrs by Western blot analysis relative to control. The method in brief:
as §2

For data set [11] the target is unchanged. The experiment in a line: Inhibition of recombinant mouse RANKL-induced bone resorptive activity of mature osteoclasts derived from mouse RAW264.7 cells assessed as attenuation of resorbing pit formation on dentine slices after 4 days by toluidine blue staining assay. It is filed as tissue-based. The method in brief:
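Cells (1 × 10⁴ per well) were seeded on dentine slices in α-MEM with 10% FBS, 2 mM L-glutamine and RANKL 100 ng/mL, plus compound at 7.5, 5 or 2.5 µM. Medium was refreshed every 2 days. On day 4 cells were removed with 1 M NH₄OH and slices stained with 0.1% toluidine blue. Resorbed/total area was expressed as % of control, from more than 6 slices.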

The inhibition is the share of the control response that was lost under treatment. With `O=c1oc2ccc(-c3ccc(F)cc3F)cc2c(=O)n1-c1cc(F)ccc1F`, the inhibition in data set [1] is 86.8%; in data set [3], “Dose-dependent effect”; in [11] it was “Dose-dependent effect”. In [2], the viability at 24 h, 5 µM is 86.6%. In addition, the inhibition result in data set [4], in data set [5], in data set [6], in [7] and in data set [8] was “Active” in each case. The fold change (FC) in data set [9] worked out at 0.69; in data set [10], 0.61.
On to `O=c1oc2ccc(-c3ccc(F)cc3F)cc2c(=O)n1-c1ccccc1C(F)(F)F`, for which the inhibition in data set [1] came out at 31.6%. For the same molecule, in [2], the viability at 24 h, 5 µM was found to be 95.5%.
The matching figures for `N#Cc1ccc(-n2c(=O)oc3ccc(-c4ccc(F)cc4F)cc3c2=O)cc1`: 29.4% and 108%.
With `C#Cc1cccc(-n2c(=O)oc3ccc(-c4ccc(F)cc4F)cc3c2=O)c1`, the inhibition in [1] is 57.5%; in data set [3], “Dose-dependent effect”. Also, the viability at 24 h, 5 µM in [2] worked out at 88.4%. For the same molecule, the inhibition entry in [4], in data set [5], in [6] and in data set [7] was “Active” throughout.
`O=c1oc2ccc(-c3ccc(F)cc3F)cc2c(=O)n1-c1cccc(C(F)(F)F)c1`: the results for the inhibition in [1] and in data set [3] were 62.9% and “Dose-dependent effect”, respectively. Further, the viability at 24 h, 5 µM in data set [2] came out at 100%.
With `COc1ccc(-n2c(=O)oc3ccc(-c4ccc(F)cc4F)cc3c2=O)cc1OC`, the inhibition in data set [1] was determined as 21.2%. Besides, the viability at 24 h, 5 µM in data set [2] was found to be 103%.
As to `O=c1oc2ccc(-c3ccc(F)cc3F)cc2c(=O)n1-c1ccc(C(F)(F)F)cc1`, in [1], the inhibition worked out at 16.9%. Moreover, the viability at 24 h, 5 µM in data set [2] came out at 103%.
Regarding `COc1cccc(-n2c(=O)oc3ccc(-c4ccc(F)cc4F)cc3c2=O)c1`, in data set [1], the inhibition stood at 30.8%. The viability at 24 h, 5 µM in data set [2] was found to be 106%.
The matching figures for `O=c1oc2ccc(-c3ccc(F)cc3F)cc2c(=O)n1-c1ccc(F)cc1F`: 42.3% and 96.5%.
`O=c1oc2ccc(-c3ccc(F)cc3F)cc2c(=O)n1-c1ccc(F)c(F)c1`: the inhibition in data set [1] amounted to 17.4%. In addition, the viability at 24 h, 5 µM in [2] turned out to be 72.2%.
The like results for `N#Cc1cccc(-n2c(=O)oc3ccc(-c4ccc(F)cc4F)cc3c2=O)c1` were, in that order, 34% and 103%.
The matching figures for `O=c1oc2ccc(-c3ccc(F)cc3F)cc2c(=O)n1-c1ccc(Cl)cc1F`: 19.4% and 96.2%.
